# Experimental data: ChEMBL document CHEMBL4270591, “Exploitation of new chalcones and 4H-chromenes as agents for cancer treatment” (Eur J Med Chem, 2018)
# Active and inactive are the calls of the source. The rule behind the calls is not given here.
# Experiments:
# MCF7 [1] = assay: Anticancer activity against human MCF7 cells assessed as cell viability at 10 uM after 72 hrs by sulforhodamine B assay relative to control; assay type: functional; details: MCF7, 72 h, read-out: Activity
# MCF7 [2] = assay: Anticancer activity against human MCF7 cells assessed as cell viability at 30 uM after 72 hrs by sulforhodamine B assay relative to control; assay type: functional; details: MCF7, 72 h, read-out: Activity
# Hs-578T [3] = assay: Anticancer activity against human Hs 578T cells assessed as cell viability at 10 uM after 72 hrs by sulforhodamine B assay relative to control; assay type: functional; details: read-out: Activity
# Hs-578T [4] = assay: Anticancer activity against human Hs 578T cells assessed as cell viability at 30 uM after 72 hrs by sulforhodamine B assay relative to control; assay type: functional; details: read-out: Activity
# [5] = Cytotoxicity against human MCF10A cells assessed as cell viability at 10 uM after 72 hrs by sulforhodamine B assay relative to control; assay type: cell-based, MCF-10A; details: read-out: Activity
# [6] = Cytotoxicity against human MCF10A cells assessed as cell viability at 30 uM after 72 hrs by sulforhodamine B assay relative to control; assay type: cell-based, MCF-10A; details: read-out: Activity
# MCF7 [7] = assay: Anticancer activity against human MCF7 cells after 72 hrs by sulforhodamine B assay; assay type: functional, cell-based; details: MCF7, 72 h
# Outline: (§1)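 Cells seeded at 3000 cells/100 µL per well, left to adhere overnight (18-20 h), then exposed to a range of compound concentrations for 72 h. Vehicle control was 0.5% DMSO. Cytotoxicity was read by sulforhodamine B at 490 nm, with 690 nm as background. IC50 came from sigmoidal variable-slope nonlinear regression on log-transformed data, from at least three independent experiments, each in triplicate.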
# Hs-578T [8] = assay: Anticancer activity against human Hs 578T cells after 72 hrs by sulforhodamine B assay; assay type: functional, cell-based; outline: as §1
# MCF-10A [9] = assay: Cytotoxicity against human MCF10A cells after 72 hrs by sulforhodamine B assay; assay type: cell-based; outline: as §1
# MCF7 [10] = assay: Antimigratory activity against human MCF7 cells assessed as reduction in cell migration at half IC50 to IC50 after 12 to 48 hrs by microscopy based wound healing assay; assay type: functional
# Outline: (§2)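 Wound healing: MCF-7 cells plated at 9.0 × 10^5 per 2 mL and grown overnight to confluence. Two scratches made with a pipette tip, then wash with PBS. Treatment at IC50 or ½ IC50, or 0.5% DMSO. Four positions per wound were imaged at 0, 12, 24 and 48 h at 100x. Migration distances were measured and normalised to control. Three independent experiments.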
# MCF7 [11] = assay: Antiproliferative activity against human MCF7 cells at IC50 after 48 hrs by Brdu incorporation assay relative to control; assay type: functional
# Outline: (§3)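 Labelling with 20 µM BrdU (final) for 6 h. FixDenat 30 min, then anti-BrdU-POD 90 min at room temperature. Substrate colour for 5-10 min, stopped with H2SO4, absorbance at 450 nm (reference 690 nm). Cell-free blanks included. At least three independent experiments in triplicate.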
# MCF7 [12] = assay: Induction of apoptosis in human MCF7 cells at IC50 after 48 hrs by Annexin-V-FITC/propidium iodide staining based flow cytometry; assay type: functional, cell-based
# Outline: (§4)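 Floating and adherent cells were pooled and resuspended in binding buffer. Staining with FITC-annexin V and PI for 15 min at room temperature in the dark, followed by flow cytometry quadrant analysis normalised to untreated cells. Two independent experiments, triplicates within each.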
# MCF7 [13] = assay: Induction of apoptosis in human MCF7 cells assessed as increase in cleaved PARP level at IC50 after 24 hrs by Western blot analysis; assay type: functional, cell-based
# Outline: (§5)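 MCF-7 cells at 70-80% confluence were treated at IC50 or with 0.5% DMSO for 24 h. Lysis in Tris/NaCl/EDTA buffer with NP-40, Triton X-100, phosphatase and protease inhibitors. 20 µg protein run on 12% SDS-PAGE and transferred to nitrocellulose. Probed overnight at 4 °C with anti-PARP (1:500) or anti-BIM (1:1000), then HRP secondaries and chemiluminescence. At least two independent experiments.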
# MCF7 [14] = assay: Induction of apoptosis in human MCF7 cells assessed as increase in Bim level at IC50 after 24 hrs by Western blot analysis; assay type: functional, cell-based; outline: as §5
# MCF7 [15] = assay: Cell cycle arrest in human MCF7 cells at IC50 after 48 hrs by propidium iodide staining based flow cytometry; assay type: functional
# Outline: (§6)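 MCF-7 cells seeded at 2.5×10^5 per well and grown overnight. […] Cells fixed in 70% ethanol for at least 30 min at 4 °C, then stained with PI (50 µg/mL) plus RNase A and Triton X-100 for 1 h in the dark at […]. Flow cytometry with 488 nm excitation gave the phase distribution. Two independent biological replicates.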
# MCF7 [16] = assay: Induction of microtubule disruption in human MCF7 cells at IC50 after 12 hrs by DAPI staining based microscopic analysis; assay type: cell-based
# Outline: (§7)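 MCF-7 cells seeded at 2.0×10^5 per well and incubated overnight. Treatment at IC50 for 12 h, with 0.5% DMSO vehicle and paclitaxel (2 µM) as reference. Fixation in methanol for 20 min at -20 °C and blocking in 5% BSA. β-tubulin antibody (1:200) for 2 h, fluorescent secondary for 1 h, and DAPI nuclear counterstain. Confocal imaging with a 60x oil objective, 405/488 nm excitation.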
# MCF7 [17] = assay: Antiproliferative activity against human MCF7 cells after 72 hrs in presence of doxorubicin by sulforhodamine B assay; assay type: functional, cell-based; details: MCF7, 72 h
# MCF-10A [18] = assay: Cytotoxicity against human MCF10A cells after 72 hrs in presence of doxorubicin by sulforhodamine B assay; assay type: cell-based
# [19] = Selectivity index, ratio of IC50 for human MCF10A cells in presence of doxorubicin to IC50 for human MCF7 cells in presence of doxorubicin; assay type: toxicity; details: MCF10A cells and MCF7 cells, read-out: Ratio IC50
# MCF7 [20] = assay: Induction of apoptosis in human MCF7 cells assessed as decrease in Bcl-xL level at IC50 after 48 hrs by Western blot analysis
# MCF7 [21] = assay: Antimigratory activity against human MCF7 cells assessed as reduction in cell migration at half IC50 to IC50 after 48 hrs by microscopy based wound healing assay relative to control; assay type: functional; parameters: scale not given: the % may be the effect or the level left; outline: as §2
# MCF7 [22] = assay: Induction of apoptosis in human MCF7 cells assessed as increase in early apoptotic cells at IC50 after 48 hrs by Annexin-V-FITC/propidium iodide staining based flow cytometry; assay type: functional, cell-based; outline: as §4
# MCF7 [23] = assay: Induction of apoptosis in human MCF7 cells assessed as increase in late apoptotic cells at IC50 after 48 hrs by Annexin-V-FITC/propidium iodide staining based flow cytometry; assay type: functional, cell-based; outline: as §4
# MCF7 [24] = assay: Cell cycle arrest in human MCF7 cells assessed as accumulation at G2/M phase at IC50 after 48 hrs by propidium iodide staining based flow cytometry; assay type: functional; outline: as §6
# MCF7 [25] = assay: Cell cycle arrest in human MCF7 cells assessed as reduction in G0/G1 population at IC50 after 48 hrs by propidium iodide staining based flow cytometry; assay type: functional; outline: as §6
# MCF7 [26] = assay: Induction of microtubule disruption in human MCF7 cells assessed as cell detachment at IC50 after 12 hrs by DAPI staining based microscopic analysis; outline: as §7
# MCF7 [27] = assay: Induction of microtubule disruption in human MCF7 cells assessed as cell shrinkage at IC50 after 12 hrs by DAPI staining based microscopic analysis; outline: as §7
# MCF7 [28] = assay: Induction of microtubule disruption in human MCF7 cells assessed as cell rounding at IC50 after 12 hrs by DAPI staining based microscopic analysis; outline: as §7
# MCF7 [29] = assay: Induction of microtubule disruption in human MCF7 cells assessed as nuclei contraction at IC50 after 12 hrs by DAPI staining based microscopic analysis; assay type: cell-based
# MCF7 [30] = assay: Induction of microtubule disruption in human MCF7 cells assessed as nuclei condensation at IC50 after 12 hrs by DAPI staining based microscopic analysis; assay type: cell-based
# MCF7 [31] = assay: Inhibition of beta-tubulin polymerization in human MCF7 cells assessed as increase in beta-tubulin levels at IC50 after 24 hrs by Western blot analysis; assay type: cell-based
# MCF7 [32] = assay: Antiproliferative activity against human MCF7 cells at half IC50 to IC50 after 24 to 48 hrs by Brdu incorporation assay; assay type: functional, cell-based; outline: as §3
# MCF7 [33] = assay: Cell cycle arrest in human MCF7 cells assessed as DNA fragmentation at IC50 after 48 hrs by propidium iodide staining based flow cytometry; assay type: functional; outline: as §6
# MCF7 [34] = assay: Cell cycle arrest in human MCF7 cells assessed as accumulation at sub-G0/G1 phase at IC50 after 48 hrs by propidium iodide staining based flow cytometry; assay type: functional; outline: as §6
IC50 (MCF7 [7]),IC50 (Hs-578T [8]),IC50 (MCF7 [17]),Compound,viability at 10 µM (MCF7 [1]),viability at 30 µM (MCF7 [2]),viability at 10 µM (Hs-578T [3]),viability at 30 µM (Hs-578T [4]),"viability at 72 h, 10 µM [5]","viability at 72 h, 30 µM [6]",IC50 (MCF-10A [9]),Activity (MCF7 [10]),Activity (MCF7 [11]),Activity (MCF7 [12]),Activity (MCF7 [13]),Activity (MCF7 [14]),Activity (MCF7 [15]),Activity (MCF7 [16]),IC50 (MCF-10A [18]),selectivity ratio [19],Activity (MCF7 [20]),other results
3.98 µM,4.8 µM,0.27 µM,Cc1ccc(C(=O)/C=C/c2cc(Cl)ccc2O)cc1,36.8%,27.7%,66.3%,70.5%,33.5%,51.1%,24.2 µM,inactive,>50%,inactive,Active,Active,inactive,inactive,1.1 µM,3.07,Active,–
3.65 µM,4.52 µM,0.11 µM,COc1cccc(C(=O)CC2C(C#N)=C(N)Oc3c(OC)cc(Br)cc32)c1 (centres undefined),55.9%,33.9%,46.1%,83.3%,32.3%,46.3%,18.9 µM,–,20%,–,Active,Active,–,–,1.58 µM,13.4,Active,Activity (MCF7 [21]): 50%; Activity (MCF7 [22]): Active; Activity (MCF7 [23]): Active; Activity (MCF7 [24]): Active; Activity (MCF7 [25]): Active; Activity (MCF7 [26]): Active; Activity (MCF7 [27]): Active; Activity (MCF7 [28]): Active; Activity (MCF7 [29]): Active; Activity (MCF7 [30]): Active; inhibition (MCF7 [31]): Active
3.82 µM,5.88 µM,0.28 µM,O=C(/C=C/c1cc(Br)ccc1O)c1ccc(Br)cc1,28.7%,28.3%,63.5%,124%,32.8%,47.6%,29.3 µM,inactive,–,inactive,Active,Active,inactive,inactive,15.1 µM,53,Active,Activity (MCF7 [32]): inactive
5.07 µM,7.27 µM,0.42 µM,COc1cccc(C(=O)/C=C/c2cc(Br)ccc2O)c1,26.9%,28.3%,38.5%,55.8%,33.8%,66.3%,40.6 µM,inactive,>50%,–,Active,Active,–,inactive,> 60 µM,> 142,Active,Activity (MCF7 [22]): Active; Activity (MCF7 [23]): Active; Activity (MCF7 [33]): Active; Activity (MCF7 [34]): Active
